This is an account of results in ChEMBL document CHEMBL4007413, “Replacing d-Glucosamine with Its l-Enantiomer in Glycosylated Antitumor Ether Lipids (GAELs) Retains Cytotoxic Effects against Epithelial Cancer Cells and Cancer Stem Cells” (J Med Chem, 2017).

A word on the CC50: it is the concentration that lowers cell viability or growth by half.

Activity calls are given as the source filed them. No cut-off for these calls is given here.

The test system of series [1] is DU-145. Kind of series: Cytotoxicity against human DU145 cells assessed as decrease in cell viability up to 8 uM after 48 hrs in presence of pan-caspase inhibitor QVD-OPh by MTS assay. It is filed as functional, cell-based. In outline:
(§1)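 DU-145 and JIMT-1 cells (DMEM + 10% FBS) were treated with compounds with or without the pan-caspase inhibitor QVD-OPh (40 µM). Viability was read by MTS: cells were seeded, treated 24 h later for 48 h, given MTS (20% v/v) for 1–4 h, and read at OD490 against cell-free blanks.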

In series [2] the test system is JIMT-1. The experiment in a line: Cytotoxicity against human JIMT1 cells assessed as decrease in cell viability up to 8 uM after 48 hrs in presence of pan-caspase inhibitor QVD-OPh by MTS assay. It is filed as functional, cell-based. The method, boiled down:
as §1

Series [3] deals with BT-474. The experiment in a line: Disruption of cancer stem cells spheroids derived from human BT474 cells at >=7.5 uM after 3 days by microscopic analysis. It is filed as functional, cell-based. The method, boiled down: (§2)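 Cancer stem cells were isolated from BT-474 by ALDH1 activity. Equal numbers were seeded in ultra-low-adhesion wells and grown to spheroids. Spheroids were then incubated with or without compounds for 3 days. Spheroid integrity was assessed by light microscopy (×10). Viability was measured in parallel by MTS.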

Series [4] concerns BT-474. Kind of series: Cytotoxicity against human BT474 cells assessed as decrease in cell viability after 48 hrs by MTS assay. In kind it is functional. Particulars: BT-474, 48 h. The method, boiled down:
(§3)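 Cells were seeded at equal numbers and, after 24 h, exposed to compounds (0–30 µM) for 48 h. MTS reagent (20% v/v) was then added for 1–4 h, and OD490 was read. Cell-free medium wells served as blanks. Media were DMEM/F12 + 10% FBS for BT-474; DMEM + 10% FBS for DU-145 and MDA-MB-231; and DMEM + 10% FBS + 2.5% horse serum for MiaPaCa-2. Values are mean ± SD, n=6.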
(Formazan colour is commonly taken as a measure of viable cells.)

Series [5] has as its system MIA PaCa-2. Kind of series: Cytotoxicity against human MIAPaCa2 cells assessed as decrease in cell viability after 48 hrs by MTS assay. In kind it is functional. The note with it: MIA PaCa-2, 48 h. The method, boiled down: as §3
Series [6] has as its system JIMT-1. The experiment in a line: Cytotoxicity against human JIMT1 cells assessed as decrease in cell viability up to 8 uM after 48 hrs in absence of pan-caspase inhibitor QVD-OPh by MTS assay. In kind it is functional, cell-based. In outline: as §1
The subject of series [7] is DU-145. Kind of series: Cytotoxicity against human DU145 cells assessed as decrease in cell viability up to 8 uM after 48 hrs in absence of pan-caspase inhibitor QVD-OPh by MTS assay. It is filed as functional, cell-based. In outline: as §1
Series [8] deals with DU-145. Kind of series: Cytotoxicity against human DU145 cells assessed as decrease in cell viability after 48 hrs by MTS assay. It is filed as functional. The note with it: DU-145, 48 h. The method, boiled down: as §3
Series [9] deals with MDA-MB-231. Kind of series: Cytotoxicity against human MDA-MB-231 cells assessed as decrease in cell viability after 48 hrs by MTS assay. In kind it is functional. Particulars: MDA-MB-231, 48 h. The method, boiled down: as §3
In a further series the test system is Erythrocyte. Kind of series: Induction of hemolysis in sheep erythrocytes at 30 uM after 30 mins by spectrophotometric analysis. In kind it is functional, Ovis aries.
Series [10] concerns DU-145. Kind of series: Cytotoxicity against human DU145 cells assessed as cell death at 7.5 uM after 48 hrs by MTS assay. In kind it is functional. The method, boiled down: (§4)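 Equal numbers of cells were plated. After 24 h they were exposed to compounds (0–30 µM) for 48 h, then given MTS reagent (20% v/v) for 1–4 h. OD490 was read against cell-free blank wells; mean ± SD of 6 determinations. Media: BT-474 in DMEM/F12 + 10% FBS; DU-145, JIMT-1 and MDA-MB-231 in DMEM + 10% FBS; MiaPaCa-2 in DMEM + 10% FBS + 2.5% horse serum; PC-3 in F12K + 10% FBS; all with penicillin/streptomycin.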

For series [11], the system named is PC-3. The experiment in a line: Cytotoxicity against human PC3 cells assessed as cell death at 7.5 uM after 48 hrs by MTS assay. In kind it is functional. In outline: as §4
In series [12] the test system is BT-474. The experiment in a line: Cytotoxicity against human BT474 cells assessed as cell death at 7.5 uM after 48 hrs by MTS assay. In kind it is functional. The method, boiled down: as §4
The test system of series [13] is DU-145. Kind of series: Induction of cell death in human DU145 cells assessed as rounding up of cells at 6 uM after 6 hrs fluorescence microscopic analysis. In kind it is functional, cell-based. In outline:
(§5)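 DU-145 cells were incubated with compounds at 6 µM for 6 h. They were then stained with cell-impermeant ethidium homodimer-1 and examined by fluorescence microscopy for cell rounding and red DNA staining. Cells given 0.01% Triton X-100 for 10 min served as the lysis control.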

Series [14] deals with MIA PaCa-2. Kind of series: Cytotoxicity against human MIAPaCa2 cells assessed as cell death at 7.5 uM after 48 hrs by MTS assay. In kind it is functional. In outline:
as §4

Series [15] relates to JIMT-1. The experiment in a line: Cytotoxicity against human JIMT1 cells assessed as cell death at 7.5 uM after 48 hrs by MTS assay. In kind it is functional. The method, boiled down: as §4
Series [16] relates to DU-145. Kind of series: Induction of membrane lysis in human DU145 cells at 6 uM after 6 hrs by EthD-1 staining based fluorescence microscopic analysis. In kind it is functional, cell-based. In outline:
as §5

The subject of series [17] is BT-474. The experiment in a line: Disruption of cancer stem cells spheroids derived from human BT474 cells at >=5 uM after 3 days by microscopic analysis. In kind it is functional, cell-based. In outline:
as §2

The test system of series [18] is MDA-MB-231. Kind of series: Cytotoxicity against human MDA-MB-231 cells assessed as cell death at 7.5 uM after 48 hrs by MTS assay. It is filed as functional. In outline:
as §4

In series [19] the test system is JIMT-1. The experiment in a line: Induction of membrane lysis in human JIMT1 cells at 4 uM after 6 hrs by EthD-1 staining based fluorescence microscopic analysis. In kind it is functional, cell-based.
Series [20] has as its system JIMT-1. The experiment in a line: Induction of cell death in human JIMT1 cells assessed as rounding up of cells at 4 uM after 6 hrs by fluorescence microscopic analysis. It is filed as functional, cell-based.
The subject of series [21] is BT-474. The experiment in a line: Cytotoxicity against cancer stem cells derived from human BT474 cells assessed as cancer stem cell death at 7.5 uM after 3 days by MTS assay. In kind it is functional. In outline:
(§6)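 CSCs were isolated from BT-474 using ALDH1 activity as the stemness marker. They were grown in ultra-low adhesion wells for 4 days to form spheroids. Spheroids were then exposed to compounds (0–20 µM) for 3 days. Viability was read by MTS assay and expressed as % of untreated control.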

The nature of series [22]: Stability in bovine liver extracts assessed as bovine liver glycosidase mediated compound cleavage by TLC analysis. It is filed as ADME, Bos taurus. The note with it: cattle. In outline:
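A bovine liver glycosidase fraction in 0.05 M sodium citrate pH 5.0 was combined with 0.2 M citrate pH 4.4 buffer, substrate (30 mM stock) and Triton X-100 (10% stock) for solubilization. Controls were no enzyme and a β-D-glucose-based GAEL. After 1 h, methanol was added, the mixture was centrifuged, and the supernatant was analysed by TLC. Run in quadruplicate.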

Another series has as its system BXPC-3. Kind of series: Induction of cell death in human BxPC3 cells assessed as clear large vacuole formation at 5 uM after 4 hrs.
Series [23] relates to MIA PaCa-2. The experiment in a line: Cytotoxicity against human MIAPaCa2 cells assessed as cell death at 2 to 25 times CC50 after 48 hrs by MTS assay. It is filed as functional. The method, boiled down:
as §4

Series [24] deals with DU-145. Kind of series: Cytotoxicity against human DU145 cells assessed as cell death at 2 to 25 times CC50 after 48 hrs by MTS assay. In kind it is functional. In outline:
as §4

The subject of series [25] is BT-474. Kind of series: Cytotoxicity against human BT474 cells assessed as cell death at 2 to 25 times CC50 after 48 hrs by MTS assay. In kind it is functional. In outline: as §4
The test system of series [26] is PC-3. Kind of series: Cytotoxicity against human PC3 cells assessed as cell death at 2 to 25 times CC50 after 48 hrs by MTS assay. In kind it is functional. The method, boiled down:
as §4

In series [27] the test system is MDA-MB-231. The experiment in a line: Cytotoxicity against human MDA-MB-231 cells assessed as cell death at 2 to 25 times CC50 after 48 hrs by MTS assay. It is filed as functional. The method, boiled down:
as §4

The subject of series [28] is JIMT-1. Kind of series: Cytotoxicity against human JIMT1 cells assessed as cell death at 2 to 25 times CC50 after 48 hrs by MTS assay. It is filed as functional. The method, boiled down:
as §4

Series [29] relates to BT-474. The experiment in a line: Cytotoxicity against cancer stem cells derived from human BT474 cells assessed as cancer stem cell death at 20 uM after 3 days by MTS assay. In kind it is functional. The method, boiled down: as §6
Series [30] concerns BT-474. Kind of series: Disruption of cancer stem cells spheroids derived from human BT474 cells at 20 uM after 3 days by microscopic analysis. It is filed as functional, cell-based. In outline: as §2

As to `CCCCCCCCCCCCCCCCOC[C@H](CO[C@@H]1O[C@@H](CN)[C@H](O)[C@@H](O)[C@@H]1N)OC`, the result in the series with DU-145 [1], with JIMT-1 [2], in the series on BT-474 [3], in the series with JIMT-1 [6] and with DU-145 [7] was Active. Besides, the CC50 in the series with BT-474 [4], in the series with MIA PaCa-2 [5], with DU-145 [8] and with MDA-MB-231 [9] was 4 to 11 µM throughout. The same compound displayed an Activity in the series on Erythrocyte of less than 5%.
On to `CCCCCCCCCCCCCCCCOC[C@H](CO[C@@H]1O[C@H](CN)[C@@H](OCc2ccccc2)[C@H](O)[C@H]1N)OC`, for which the Activity with DU-145 [10], in the series with PC-3 [11], in the series on BT-474 [12], in the series on MIA PaCa-2 [14], in the series with JIMT-1 [15] and in the series on MDA-MB-231 [18] was greater than 95% throughout. Also, the Activity with Erythrocyte was less than 5%; with BT-474 [21], greater than 95%. For the same compound, the result with DU-145 [13], in the series on BT-474 [17] and in the series with JIMT-1 [20] was Active. The result with DU-145 [16] and in the series on JIMT-1 [19] was inactive. Further, the CC50 with BT-474 [4], in the series with MIA PaCa-2 [5], in the series on DU-145 [8] and with MDA-MB-231 [9] was 2 to 6 µM each time.
Consider `CCCCCCCCCCCCCCCCOC[C@H](CO[C@@H]1O[C@@H](CN)[C@H](OCc2ccccc2)[C@@H](O)[C@@H]1N)OC`, for which the Activity in the series on DU-145 [10], in the series with PC-3 [11], in the series on BT-474 [12], in the series on MIA PaCa-2 [14], in the series with JIMT-1 [15] and in the series on MDA-MB-231 [18] was greater than 95% throughout. In addition, the Activity in the series on Erythrocyte was less than 5%; in the series on BT-474 [21] it was greater than 95%. Moreover, the outcome in the series with DU-145 [1], with JIMT-1 [2], with DU-145 [13], with BT-474 [17], in the series with JIMT-1 [6] and in the series with DU-145 [7] was Active. Also, the result in the series with BXPC-3 and in the series on JIMT-1 [20] was Active. In addition, the Stability result in [22] is “Stable”. Further, the outcome in the series on DU-145 [16] and with JIMT-1 [19] was inactive. Also, the cytotoxic concentration (CC50) in the series with BT-474 [4], with MIA PaCa-2 [5], in the series on DU-145 [8] and in the series with MDA-MB-231 [9] was 2 to 6 µM each time.
Turning to `COc1cccc2c1C(=O)c1c(O)c3c(c(O)c1C2=O)C[C@@](O)(C(=O)CO)C[C@@H]3O[C@H]1C[C@H](N)[C@H](O)[C@H](C)O1.Cl` [DOXORUBICIN HYDROCHLORIDE], the Activity in the series with MIA PaCa-2 [23], in the series with DU-145 [24], in the series on BT-474 [25], in the series with PC-3 [26], with MDA-MB-231 [27] and in the series on JIMT-1 [28] was less than 90% throughout. The values for the Activity with BT-474 [29] and in the series with BT-474 [21] were 72% and 75%, respectively. For the same compound, the result in the series on DU-145 [1], with JIMT-1 [2] and in the series with BT-474 [30] was inactive. Further, the outcome in the series on JIMT-1 [6] and in the series on DU-145 [7] was Active.
